We go through three compounds from ChEMBL document CHEMBL1139340, “Synthesis, radiosynthesis, and biological evaluation of carbon-11 and fluorine-18 labeled reboxetine analogues: potential positron emission tomography radioligands for in vivo imaging of the norepinephrine transporter” (J Med Chem, 2009).

Data set [1] is filed under the species Homo sapiens. Nature of the data set: Selectivity for human NET over human DAT. The gist of the method: (§1)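 Competition binding in stably transfected cells expressing human transporters: NET vs [3H]nisoxetine and SERT vs [3H]citalopram in HEK-293 cells; DAT vs [125I]RTI-55 in canine kidney cells. Ki as geometric mean of at least three experiments in triplicate; selectivity as ratio of SERT or DAT Ki to NET Ki.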

Data set [2] is filed under the species Homo sapiens. Nature of the data set: Selectivity for human NET over human SERT. The gist of the method: as §1
The nature of data set [3]: Lipophilicity, log P at pH 7.4. It is filed as physicochemical. Conditions: buffer. The gist of the method:
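Radiotracer (~5–10 μCi) in 2 mL 1-octanol plus 2 mL 0.02 M sodium phosphate buffer, pH 7.4. Vortexed 10 min at room temperature, centrifuged 5 min. 0.5 mL of each layer gamma-counted and decay corrected. log P = log(octanol counts/buffer counts), done three times and averaged.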

Data set [4] deals with Sodium-dependent noradrenaline transporter (Homo sapiens, UniProt P23975). Nature of the data set: Displacement of [3H]nisoxetine from human NET receptor expressed in HEK293 cells. The format is cell-based.
Sequence of Sodium-dependent noradrenaline transporter (P23975 whole entry): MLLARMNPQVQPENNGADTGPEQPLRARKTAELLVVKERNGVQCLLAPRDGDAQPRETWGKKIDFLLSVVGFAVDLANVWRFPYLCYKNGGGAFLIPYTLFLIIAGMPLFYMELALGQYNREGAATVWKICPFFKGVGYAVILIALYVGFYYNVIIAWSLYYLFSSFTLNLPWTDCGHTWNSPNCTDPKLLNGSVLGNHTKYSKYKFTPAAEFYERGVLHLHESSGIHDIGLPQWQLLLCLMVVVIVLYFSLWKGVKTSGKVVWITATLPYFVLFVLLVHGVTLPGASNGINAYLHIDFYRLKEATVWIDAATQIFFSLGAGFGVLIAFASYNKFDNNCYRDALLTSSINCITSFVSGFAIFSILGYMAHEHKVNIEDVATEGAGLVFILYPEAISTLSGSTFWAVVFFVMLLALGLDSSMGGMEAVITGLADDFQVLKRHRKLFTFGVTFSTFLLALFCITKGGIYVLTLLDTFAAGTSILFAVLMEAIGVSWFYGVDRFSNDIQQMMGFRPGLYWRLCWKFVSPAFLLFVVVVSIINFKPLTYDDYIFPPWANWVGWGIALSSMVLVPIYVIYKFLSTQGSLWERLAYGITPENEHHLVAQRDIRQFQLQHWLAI
The target of data set [5] is Sodium-dependent dopamine transporter (Homo sapiens, UniProt Q01959). Nature of the data set: Displacement of [125I]RTI-55 from human DAT receptor expressed in canine kidney cells. It is filed as cell-based. In outline:
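Competition binding against [¹²⁵I]RTI-55 in canine kidney cells stably transfected with human DAT. Ki in nM, geometric mean ± SD of at least three separate experiments, each run in triplicate.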

The target in data set [6] is Sodium-dependent serotonin transporter (Homo sapiens, UniProt P31645). Nature of the data set: Displacement of [3H]citalopram from human SERT receptor expressed in HEK293 cells. It is filed as cell-based. In outline: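 Competition binding against [³H]citalopram in HEK-293 cells stably transfected with human SERT. Ki in nM, geometric mean ± SD of at least three separate experiments, each run in triplicate.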
Sequence of Sodium-dependent serotonin transporter (P31645 whole entry): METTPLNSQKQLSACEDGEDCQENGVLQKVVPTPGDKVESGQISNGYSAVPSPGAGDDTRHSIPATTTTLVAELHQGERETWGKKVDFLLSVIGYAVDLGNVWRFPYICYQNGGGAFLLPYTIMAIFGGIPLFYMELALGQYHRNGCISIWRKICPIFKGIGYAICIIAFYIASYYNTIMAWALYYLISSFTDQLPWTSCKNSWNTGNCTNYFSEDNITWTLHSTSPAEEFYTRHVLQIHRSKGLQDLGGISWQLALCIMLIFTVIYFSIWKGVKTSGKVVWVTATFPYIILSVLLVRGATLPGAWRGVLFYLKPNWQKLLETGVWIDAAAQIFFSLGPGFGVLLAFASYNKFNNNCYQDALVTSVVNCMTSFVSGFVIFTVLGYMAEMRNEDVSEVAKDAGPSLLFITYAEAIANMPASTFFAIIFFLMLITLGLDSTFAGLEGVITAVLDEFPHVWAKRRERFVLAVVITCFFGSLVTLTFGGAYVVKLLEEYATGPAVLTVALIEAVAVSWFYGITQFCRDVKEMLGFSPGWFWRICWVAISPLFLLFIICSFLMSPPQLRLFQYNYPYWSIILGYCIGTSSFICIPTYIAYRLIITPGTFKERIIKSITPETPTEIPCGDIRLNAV

Data set [7] can be described thus: Ratio of drug uptake in midbrain to caudate of anesthetized rhesus monkey at 15 to 20 mCi after 85 mins postinjection by microPET. The format is ADME, organism-based, Macaca mulatta. Conditions: in vivo. The gist of the method:
(§2)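 Anesthetized adult male rhesus monkeys given 15–20 mCi of the ¹¹C tracer, alone or after desipramine (0.125 or 0.25 mg/kg) 40 min beforehand. MicroPET emission collected continuously for 125 min and binned. ROIs drawn manually on anatomical landmarks to give time-activity curves. Region-to-caudate uptake ratio taken at 85 min postinjection.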

Data set [8] in a line: Ratio of drug uptake in cerebellum to caudate of awaken rhesus monkey at 15 to 20 mCi after by PET method. Conditions: in vivo. It is filed as ADME, tissue-based, Macaca mulatta. The gist of the method: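 Awake rhesus monkeys imaged on a high-resolution research tomograph for 120 min after injection of the ¹¹C tracer. Images coregistered with composite MRI to define regions of interest. Highest cerebellum-to-caudate uptake ratio read from the time-activity curves.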

Data set [9] in a line: Ratio of drug uptake in thalamus to caudate of awaken rhesus monkey at 15 to 20 mCi after by PET method. The format is ADME, Macaca mulatta. Conditions: in vivo. The gist of the method:
(§3)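 Awake rhesus monkeys imaged on a high-resolution research tomograph (HRRT) for 120 min after radioligand injection; images coregistered with composite MRI to define regions; time-activity curves generated and highest ratio of regional uptake to caudate uptake taken.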

Data set [10] in a line: Ratio of drug uptake in pons to caudate of anesthetized rhesus monkey at 15 to 20 mCi after 85 mins postinjection by microPET. Conditions: in vivo. It is filed as ADME, organism-based, Macaca mulatta. In outline: (§4)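 Anesthetized adult male rhesus monkeys scanned on a microPET P4 after 15–20 mCi of the 11C radioligand; emission collected continuously for 125 min, binned, time-activity curves from manually drawn anatomical ROIs; regional uptake divided by caudate uptake (caudate as NET-poor reference) at 85 min postinjection, at baseline.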

The nature of data set [11]: Ratio of drug uptake in pons to caudate of anesthetized rhesus monkey at 15 to 20 mCi pretreated with 0.125 mg/kg desipramine by microPET. Also noted: dose 0.125 mg/kg. Conditions: in vivo. The format is ADME, organism-based, Macaca mulatta. The gist of the method:
(§5)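 Anesthetized adult male rhesus monkeys imaged on a microPET P4 system after injection of 15–20 mCi of the 11C-labeled radioligand. Desipramine was given 40 min before radiotracer injection. Emission data were collected continuously for 125 min and binned. ROIs were drawn manually on anatomical landmarks in the reconstructed images. The ratio of region-of-interest to caudate uptake was taken from time-activity curves at 85 min postinjection.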

Data set [12] is described as follows: Ratio of drug uptake in thalamus to caudate of anesthetized rhesus monkey at 15 to 20 mCi after 85 mins postinjection by microPET. Particulars: in vivo. The format is ADME, organism-based, Macaca mulatta. In outline:
as §4

Data set [13] is described as follows: Ratio of drug uptake in pons to caudate of awaken rhesus monkey at 15 to 20 mCi after by PET method. It is filed as ADME, Macaca mulatta. Particulars: in vivo. In outline:
as §3

A short description of data set [14]: Ratio of drug uptake in cerebellum to caudate of anesthetized rhesus monkey at 15 to 20 mCi pretreated with 0.125 mg/kg desipramine by microPET. The format is ADME, organism-based, Macaca mulatta. Also noted: dose 0.125 mg/kg. Conditions: in vivo. The gist of the method: as §5
The nature of data set [15]: Ratio of drug uptake in cerebellum to caudate of anesthetized rhesus monkey at 15 to 20 mCi after 85 mins postinjection by microPET. It is filed as ADME, organism-based, Macaca mulatta. Particulars: in vivo. In outline:
as §2

Data set [16] can be described thus: Ratio of drug uptake in midbrain to caudate of anesthetized rhesus monkey at 15 to 20 mCi pretreated with 0.125 mg/kg desipramine by microPET. It is filed as ADME, organism-based, Macaca mulatta. Also noted: dose 0.125 mg/kg. Particulars: in vivo. In outline: as §5
Data set [17] can be described thus: Ratio of drug uptake in midbrain to caudate of awaken rhesus monkey at 15 to 20 mCi after by PET method. It is filed as ADME, Macaca mulatta. Conditions: in vivo. The gist of the method: as §3
Data set [18] is described as follows: Ratio of drug uptake in thalamus to caudate of anesthetized rhesus monkey at 15 to 20 mCi pretreated with 0.125 mg/kg desipramine by microPET. The format is ADME, organism-based, Macaca mulatta. Also noted: dose 0.125 mg/kg. Conditions: in vivo. The gist of the method:
as §5

Sequence of Sodium-dependent dopamine transporter (Q01959 whole entry): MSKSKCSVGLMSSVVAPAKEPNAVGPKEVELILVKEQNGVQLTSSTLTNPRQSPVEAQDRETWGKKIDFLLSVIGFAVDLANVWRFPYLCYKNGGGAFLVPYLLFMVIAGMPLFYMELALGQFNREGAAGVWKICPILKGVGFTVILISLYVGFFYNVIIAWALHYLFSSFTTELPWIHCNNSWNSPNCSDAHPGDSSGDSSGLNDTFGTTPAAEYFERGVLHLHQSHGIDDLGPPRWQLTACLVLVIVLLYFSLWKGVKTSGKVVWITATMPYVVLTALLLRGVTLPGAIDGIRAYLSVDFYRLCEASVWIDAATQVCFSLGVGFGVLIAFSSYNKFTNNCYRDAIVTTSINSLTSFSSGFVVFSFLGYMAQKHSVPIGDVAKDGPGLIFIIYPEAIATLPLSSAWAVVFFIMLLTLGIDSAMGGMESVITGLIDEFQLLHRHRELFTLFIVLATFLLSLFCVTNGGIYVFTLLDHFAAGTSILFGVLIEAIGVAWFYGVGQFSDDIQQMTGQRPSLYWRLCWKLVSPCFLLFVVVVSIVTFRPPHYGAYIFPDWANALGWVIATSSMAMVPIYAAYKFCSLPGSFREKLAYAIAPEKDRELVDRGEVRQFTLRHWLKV

For `FCCCc1ccccc1O[C@@H](c1ccccc1)[C@@H]1CNCCO1`, the results for the Ratio Ki in the data set filed under Homo sapiens [1] and in the data set filed under Homo sapiens [2] were greater than 2000 and 126, respectively. The compound also came in with a pH-dependent lipophilicity (logD) in data set [3] of 2.29. The inhibition constant (Ki) in [4] is 3.68 nM; in [5], greater than 6000 nM; in data set [6], 463 nM.
As to `[11CH3]c1ccccc1S[C@@H](c1ccccc1)[C@@H]1CNCCO1`, the Ratio was found to be 1.33 in data set [7]; 0.95 in data set [8]; 1.15 in [9]; 1.27 in [10]; 0.98 in data set [11]; 1.34 in data set [12]. Moreover, the Ratio in data set [13] came to 1; in data set [14], 0.81; in data set [15] it was 1.05; in data set [16], 1.09; in [17] it was 1; in data set [18], 1.02.
Consider `COc1ccccc1O[C@@H](c1ccccc1)[C@@H]1CNCCO1`, for which the Ratio Ki in the data set filed under Homo sapiens [2] came out at 195. In data set [5], this compound yielded a Ki greater than 2000 nM.
